From ChEMBL document CHEMBL1149637, “Design, synthesis, and evaluation of potential inhibitors of brassinin glucosyltransferase, a phytoalexin detoxifying enzyme from Sclerotinia sclerotiorum” (Bioorg Med Chem, 2007)
Active and inactive are the calls of the source. The calls are words filed in the database; no cut-off is given here.

Key:
Sclerotinia sclerotiorum [1] = assay: Inhibition of Sclerotina sclerotiorums brassinin glucosyl transferase assessed as specific activity at 0.60 mM
In short: (§1)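 Crude cell-free homogenate from clone #33 grown 7 days in PDB, induced with camalexin (0.05 mM final, 24 h). Mycelia were ground in ice-cold 50 mM Tris-HCl pH 8.0 buffer and centrifuged at 58,545g for 40 min. Inhibitor (from DMSO) was preincubated 30 min at room temperature with extract and UDPG (0.3 mM final). Brassinin (0.3 mM) was added, then 60 min incubation, EtOAc extraction and HPLC quantification of glucosylbrassinin. Protein measured by Bradford. Relative activity = specific activity vs brassinin-only control. Triplicate.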

Sclerotinia sclerotiorum [2] = assay: Inhibition of Sclerotina sclerotiorums brassinin glucosyl transferase assessed as percent relative activity in relative to brassinin at 0.60 mM; parameters: scale not given: the % may be the effect or the level left; in short: as §1
Sclerotinia sclerotiorum [3] = assay: Antifungal activity against Sclerotina sclerotiorum assessed as growth inhibition at 0.30 mM after 48 hrs; assay type: functional
In short: (§2)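 S. sclerotiorum clone #33 radial growth assay: mycelial plugs (4 mm, from 3-day-old PDA plates) placed upside down in wells of minimal medium containing compound diluted from 50 mM DMSO stock. Medium-only controls contained 1% DMSO. […] Run in triplicate, at least three times.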

Sclerotinia sclerotiorum [4] = assay: Inhibition of Sclerotina sclerotiorums brassinin glucosyl transferase assessed as percent relative activity in relative to brassinin at 0.30 mM; parameters: scale not given: the % may be the effect or the level left; in short: as §1
[5] = Metabolic stability assessed as half life in Sclerotina sclerotiorum at less than 0.01 mM; assay type: ADME, organism-based; conditions: sclerotinia sclerotiorum, Sclerotinia sclerotiorum (whole organism)
Sclerotinia sclerotiorum [6] = assay: Inhibition of Sclerotina sclerotiorums brassinin glucosyl transferase assessed as specific activity at 0.30 mM; in short: as §1
Sclerotinia sclerotiorum [7] = assay: Antifungal activity against Sclerotina sclerotiorum assessed as growth inhibition at 0.10 mM after 48 hrs; assay type: functional; in short: as §2
Sclerotinia sclerotiorum [8] = assay: Antifungal activity against Sclerotina sclerotiorum assessed as growth inhibition at 0.50 mM after 48 hrs; assay type: functional; in short: as §2
Sclerotinia sclerotiorum [9] = assay: Antifungal activity against Sclerotina sclerotiorum assessed as growth inhibition at 0.05 mM after 48 hrs; assay type: functional; in short: as §2
[10] = Metabolic stability assessed as half life in Sclerotina sclerotiorum at 0.10 mM; assay type: ADME, organism-based; conditions: sclerotinia sclerotiorum, Sclerotinia sclerotiorum (whole organism)
In short: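 Four-day-old mycelial cultures in minimal medium (22 °C, 120 rpm, constant light) received inhibitor (0.050 or 0.10 mM final, in CH₃CN at 0.5% v/v). After 10 min, brassinin (0.05 mM final) was added. Samples were withdrawn over time, EtOAc-extracted and analysed by HPLC-DAD for remaining brassinin. Half-life of brassinin was compared with brassinin-only cultures. An uninoculated medium control was included.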

Sclerotinia sclerotiorum [11] = assay: Antifungal activity against Sclerotina sclerotiorum assessed as growth inhibition at 0.01 mM after 48 hrs; assay type: functional
[12] = Metabolic stability assessed as half life in Sclerotina sclerotiorum at 0.03 mM; assay type: ADME, organism-based; conditions: sclerotinia sclerotiorum, Sclerotinia sclerotiorum (whole organism)
[13] = Metabolic stability assessed as half life in Sclerotina sclerotiorum; assay type: ADME, organism-based; conditions: sclerotinia sclerotiorum, Sclerotinia sclerotiorum (whole organism)
In short: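 S. sclerotiorum clone #33 mycelial plugs were grown 4 days in minimal medium at 22 ± 1 °C, shaken at 120 rpm under constant light. Compound (0.050 or 0.10 mM final, in CH₃CN 0.5% v/v) was added, then brassinin (0.05 mM final) 10 min later. Samples taken over time were extracted with EtOAc, brassinin was measured by HPLC-DAD, and brassinin half-life was compared with brassinin-only cultures.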

SMILES | Activity (10^-10.mol/mg/min) (Sclerotinia sclerotiorum [1]) | Activity (Sclerotinia sclerotiorum [2]) [%] | Activity (Sclerotinia sclerotiorum [4]) [%] | half-life [5] [h] | Activity (10^-10.mol/mg/min) (Sclerotinia sclerotiorum [6]) | half-life at 100 µM [10] [h] | half-life at 30 µM [12] [h] | inhibition at 300 µM (Sclerotinia sclerotiorum [3]) [%] | inhibition at 100 µM (Sclerotinia sclerotiorum [7]) [%] | inhibition at 500 µM (Sclerotinia sclerotiorum [8]) [%] | Activity (Sclerotinia sclerotiorum [3]) | inhibition at 50 µM (Sclerotinia sclerotiorum [9]) [%] | Activity (Sclerotinia sclerotiorum [7]) | inhibition at 10 µM (Sclerotinia sclerotiorum [11]) [%] | Activity (Sclerotinia sclerotiorum [8]) | half-life [13] [h]
CSC(=S)NCc1cc2ccccc2[nH]1 [ISOBRASSININ] | 0.41 | 27 | 42 | 2 | 0.63 | – | – | 100 | 48 | – | – | – | – | – | – | –
COC(=O)c1cnn2ccc(OC)cc12 | 1.49 | 100 | 100 | – | 1.51 | – | – | – | – | 20 | inactive | – | – | – | – | –
COc1ccn2ncc(CNC(=S)SC)c2c1 | 1.48 | 99 | 98 | – | 1.47 | – | – | – | – | – | – | – | – | – | – | –
CSC(=S)NCc1coc2ccccc12 | 0.55 | 37 | 50 | – | 0.75 | 9 | – | 23 | – | 45 | – | – | inactive | – | – | –
CSC(=S)NCc1csc2ccccc12 | 1.12 | 75 | 81 | – | 1.22 | – | – | 63 | 10 | 89 | – | – | – | – | – | –
CSC(=S)NCc1cc2ccccc2o1 | 0.43 | 29 | 43 | – | 0.64 | – | 6 | 100 | 32 | – | – | – | – | – | – | –
CSC(=S)NCc1c[nH]c2ccccc12 [BRASSININ] | – | – | – | – | – | – | – | 100 | 37 | – | – | – | – | – | – | 9
c1ccc2[nH]c(-c3cscn3)nc2c1 [THIABENDAZOLE] | – | – | – | – | – | – | – | – | 86 | 93 | – | – | – | – | – | –

Continued, in another order:

Activity (10^-10.mol/mg/min) (Sclerotinia sclerotiorum [1]) | Activity (Sclerotinia sclerotiorum [2]) [%] | Activity (Sclerotinia sclerotiorum [4]) [%] | half-life [5] [h] | Activity (10^-10.mol/mg/min) (Sclerotinia sclerotiorum [6]) | half-life at 100 µM [10] [h] | half-life at 30 µM [12] [h] | SMILES | inhibition at 300 µM (Sclerotinia sclerotiorum [3]) [%] | inhibition at 100 µM (Sclerotinia sclerotiorum [7]) [%] | inhibition at 500 µM (Sclerotinia sclerotiorum [8]) [%] | Activity (Sclerotinia sclerotiorum [3]) | inhibition at 50 µM (Sclerotinia sclerotiorum [9]) [%] | Activity (Sclerotinia sclerotiorum [7]) | inhibition at 10 µM (Sclerotinia sclerotiorum [11]) [%] | Activity (Sclerotinia sclerotiorum [8]) | half-life [13] [h]
0.72 | 48 | 54 | – | 0.81 | – | – | Fc1ccc2[nH]cc(-c3nccs3)c2c1 [5-FLUOROCAMALEXIN] | 85 | 70 | – | – | 61 | – | – | – | –
0.63 | 42 | 53 | – | 0.79 | – | – | c1ccc(-c2coc3ccccc23)cc1 | 64 | 32 | 80 | – | – | – | – | – | –
0.2 | 13 | 23 | – | 0.34 | 10 | – | Fc1ccc2c(-c3ccccc3)c[nH]c2c1 [6-FLUORO-3-PHENYLINDOLE] | – | 93 | – | – | 87 | – | 65 | – | –
1.53 | 100 | 100 | – | 1.58 | – | – | CC(=O)Nc1cnc2ccccc2c1 | – | – | – | – | – | – | – | inactive | –
0.43 | 29 | 37 | – | 0.55 | – | – | Fc1cccc2[nH]cc(-c3ccccc3)c12 | – | – | – | – | 100 | – | 47 | – | –
0.19 | 13 | 23 | – | 0.35 | 10 | – | c1ccc(-c2c[nH]c3ccccc23)cc1 [3-PHENYLINDOLE] | – | 100 | – | – | 93 | – | 78 | – | –
1 | 63 | 66 | – | 0.97 | – | – | Fc1ccc2c(-c3nccs3)c[nH]c2c1 | – | – | – | – | – | – | – | – | –
0.59 | 39 | 39 | – | 0.59 | – | – | c1ccc(-c2cc3ccccc3[nH]2)cc1 | – | – | – | – | – | – | – | – | –
0.75 | 50 | 68 | – | 1.02 | – | – | CSC(=S)NCc1c[nH]c2ncccc12 | 28 | – | 65 | – | – | inactive | – | – | –
0.84 | 56 | 63 | – | 0.95 | – | – | c1ccc2c(-c3nccs3)c[nH]c2c1 [CAMALEXIN] | – | 100 | – | – | 81 | – | – | – | –
